Among the data in ChEMBL document CHEMBL4393666, “Synthesis and Anti-HCV Activities of 4'-Fluoro-2'-Substituted Uridine Triphosphates and Nucleotide Prodrugs: Discovery of 4'-Fluoro-2'- C-methyluridine 5'-Phosphoramidate Prodrug (AL-335) for the Treatment of Hepatitis C Infection” (J Med Chem, 2019) are IC50, CC50 and EC50 values, retold here.

As usually defined, the IC50 is the concentration that gives 50% inhibition. In general, CC50 refers to the concentration giving 50% cytotoxicity. For orientation: EC50 means the concentration at which the effect is half-maximal.

Series [1] deals with RNA-directed RNA polymerase (Hepacivirus hominis, UniProt O39930). The series is described as follows: Inhibition of HCV NS5B RNA-dependent RNA polymerase activity assessed as reduction in radiolabeled-CTP incorporation into RNA using cIRES template measured after 2 hrs by microscintillation counting method.
Series [2] in a line: Cytotoxicity against human HuH7 cells infected with HCV con1 subgenomic replicon assessed as reduction in cell viability measured after 3 days by CellTiter-blue cell viability assay. It counts as cell-based, Huh-7. In short, it runs like this: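 Con1 replicon Huh-7 cells treated as for the replicon assay (DMEM, 2% FBS, 0.5% DMSO, no G418, 37°C) for 3 days. Viability by CellTiter-Blue; CC50 by curve fitting.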
For orientation: Replicon systems follow genome replication, usually without infectious particles.

In a further series the test system is Hepatitis C virus. The series is described as follows: Antiviral activity against HCV con1 subgenomic replicon infected in human HuH7 cells assessed as reduction in viral RNA replication by qRT-PCR analysis. It counts as functional, organism-based, Hepacivirus hominis. The settings on record: isolate Con1, Huh-7. In a few lines: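 Con1 subgenomic replicon Huh-7 cells (neomycin selection, kept in DMEM/10% FBS with 0.25 mg/ml G418) treated with compounds in DMEM, 2% FBS, 0.5% DMSO, no G418, at 37°C. Total RNA extracted; HCV RNA copy number by multiplex Taqman QRT-PCR. EC50/EC90 by 4-parameter curve fit; EC50 is the mean of ≥2 independent runs.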

RNA-directed RNA polymerase, sequence (O39930 whole entry): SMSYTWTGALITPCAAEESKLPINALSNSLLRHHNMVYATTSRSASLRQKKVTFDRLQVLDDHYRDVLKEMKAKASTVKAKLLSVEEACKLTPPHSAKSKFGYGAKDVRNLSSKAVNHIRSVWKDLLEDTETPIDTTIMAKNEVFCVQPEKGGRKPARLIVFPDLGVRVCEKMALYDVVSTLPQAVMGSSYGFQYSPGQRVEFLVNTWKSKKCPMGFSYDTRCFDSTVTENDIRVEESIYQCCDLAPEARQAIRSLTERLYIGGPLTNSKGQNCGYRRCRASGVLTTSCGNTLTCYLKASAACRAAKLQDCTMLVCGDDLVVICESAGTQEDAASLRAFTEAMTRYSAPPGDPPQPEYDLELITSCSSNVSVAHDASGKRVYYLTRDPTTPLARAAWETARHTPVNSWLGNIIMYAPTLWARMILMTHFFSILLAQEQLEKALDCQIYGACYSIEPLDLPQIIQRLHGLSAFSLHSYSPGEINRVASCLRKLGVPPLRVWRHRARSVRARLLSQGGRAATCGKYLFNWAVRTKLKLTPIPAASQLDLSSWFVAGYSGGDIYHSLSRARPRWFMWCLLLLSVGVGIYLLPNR

For `C#C[C@@]1(F)[C@H](O)[C@@H](COP(=O)(O)OP(=O)(O)OP(=O)(O)O)O[C@H]1n1ccc(=O)[nH]c1=O`, the concentration for half-maximal inhibition (IC50) in series [1] worked out at 330 nM. Regarding `CC(C)OC(=O)[C@H](C)NP(=O)(OC[C@@]1(F)O[C@@H](n2ccc(=O)[nH]c2=O)[C@@](F)(Cl)[C@@H]1O)Oc1ccccc1` (stereo partly drawn), the CC50 at 72 h in series [2] is greater than 100000 nM. The EC50 with Hepatitis C virus turned out to be 45 nM. Take `CC(C)OC(=O)[C@H](C)NP(=O)(OC[C@@]1(F)O[C@@H](n2ccc(=O)[nH]c2=O)[C@](C)(Cl)[C@@H]1O)Oc1ccccc1` (stereo partly drawn): in series [2], the CC50 at 72 h is greater than 100000 nM. The EC50 in the series with Hepatitis C virus was determined as 100 nM.

For `C#C[C@]1(F)[C@H](n2ccc(=O)[nH]c2=O)O[C@](F)(COP(=O)(O)OP(=O)(O)OP(=O)(O)O)[C@H]1O`, the IC50 in series [1] came out at 340 nM. As for `C[C@H](NP(=O)(OC[C@@]1(F)O[C@@H](n2ccc(=O)[nH]c2=O)[C@](C)(O)[C@@H]1O)Oc1ccccc1)C(=O)OCC(C)(C)C` (stereo partly drawn), the CC50 at 72 h in series [2] was greater than 100000 nM. The EC50 in the series with Hepatitis C virus came out at 40 nM. The like results for `CC(C)OC(=O)[C@H](C)NP(=O)(OC[C@H]1O[C@@H](n2ccc(=O)[nH]c2=O)[C@](C)(F)[C@@H]1O)Oc1ccccc1` (stereo partly drawn) were, in that order, greater than 100000 nM and 220 nM.

In the case of `C#C[C@]1(O)[C@H](n2ccc(=O)[nH]c2=O)O[C@](F)(COP(=O)(N[C@@H](C)C(=O)OC2CCCCC2)Oc2ccccc2)[C@H]1O` (stereo partly drawn), the CC50 at 72 h in series [2] is greater than 100000 nM. For the same compound, in the series on Hepatitis C virus, the 50% effective concentration (EC50) came to 70 nM.

Take `CC(C)OC(=O)[C@H](C)NP(=O)(OC[C@@]1(F)O[C@@H](n2ccc(=O)[nH]c2=O)[C@](C)(O)[C@@H]1O)Oc1cccc2ccccc12` (stereo partly drawn): the CC50 at 72 h in series [2] is greater than 85000 nM. Also, the EC50 with Hepatitis C virus was 20 nM.

Regarding `C=C[C@]1(O)[C@H](n2ccc(=O)[nH]c2=O)O[C@](F)(COP(=O)(N[C@@H](C)C(=O)OC(C)C)Oc2ccccc2)[C@H]1O` (stereo partly drawn), the CC50 at 72 h in series [2] is greater than 100000 nM. The EC50 in the series with Hepatitis C virus was found to be 8300 nM.

For the compound `CC(C)OC(=O)[C@H](C)N[P@@](=O)(OC[C@@]1(F)O[C@@H](n2ccc(=O)[nH]c2=O)[C@](C)(O)[C@@H]1O)Oc1ccccc1`, in series [2], the CC50 at 72 h was greater than 100000 nM. For the same compound, in the series on Hepatitis C virus, the EC50 stood at 940 nM.

Take `CC[C@]1(O)[C@H](n2ccc(=O)[nH]c2=O)O[C@](F)(COP(=O)(O)OP(=O)(O)OP(=O)(O)O)[C@H]1O`: the IC50 in series [1] was 84000 nM. For the compound `C[C@H](NP(=O)(OC[C@@]1(F)O[C@@H](n2ccc(=O)[nH]c2=O)[C@](C)(O)[C@@H]1O)Oc1ccccc1)C(=O)OC1CCCCC1` (stereo partly drawn), the CC50 at 72 h in series [2] stood at 84000 nM. Further, the EC50 in the series with Hepatitis C virus was 40 nM.

For the compound `O=c1ccn([C@@H]2O[C@](F)(COP(=O)(O)OP(=O)(O)OP(=O)(O)O)[C@@H](O)[C@]2(O)CF)c(=O)[nH]1`, the IC50 in series [1] is 150 nM. Same read-out and setting: as for `C#C[C@]1(O)[C@H](n2ccc(=O)[nH]c2=O)O[C@](F)(COP(=O)(O)OP(=O)(O)OP(=O)(O)O)[C@H]1O`, the figure is 39 nM. The same measure, in the same setting: the same measure for `C=C[C@]1(O)[C@H](n2ccc(=O)[nH]c2=O)O[C@](F)(COP(=O)(O)OP(=O)(O)OP(=O)(O)O)[C@H]1O`: 6400 nM. For `CC(C)OC(=O)[C@H](C)NP(=O)(N[C@@H](C)C(=O)OC(C)C)OC[C@@]1(F)O[C@@H](n2ccc(=O)[nH]c2=O)[C@](C)(O)[C@@H]1O`, in series [2], the CC50 at 72 h was greater than 100000 nM. For the same compound, the half-maximal effective concentration (EC50) in the series with Hepatitis C virus amounted to 6600 nM. In the case of `CC[C@]1(O)[C@H](n2ccc(=O)[nH]c2=O)O[C@](F)(COP(=O)(N[C@@H](C)C(=O)OC(C)C)Oc2ccccc2)[C@H]1O` (stereo partly drawn), the half-maximal cytotoxic concentration (CC50) at 72 h in series [2] is greater than 100000 nM. In addition, the 50% effective concentration (EC50) in the series on Hepatitis C virus was found to be 43000 nM. Consider `CCOC(=O)[C@H](C)NP(=O)(N[C@@H](C)C(=O)OCC)OC[C@@]1(F)O[C@@H](n2ccc(=O)[nH]c2=O)[C@](C)(O)[C@@H]1O`, for which the CC50 at 72 h in series [2] was greater than 100000 nM. The EC50 in the series with Hepatitis C virus came out at 7500 nM. For `CC(C)OC(=O)[C@H](C)NP(=O)(OC[C@@]1(F)O[C@@H](n2ccc(=O)[nH]c2=O)[C@](C)(O)[C@@H]1O)Oc1ccc(Cl)cc1` (stereo partly drawn) the same measures were greater than 100000 nM and 80 nM.

As to `O=c1ccn([C@@H]2O[C@H](COP(=O)(O)OP(=O)(O)OP(=O)(O)O)[C@@H](O)[C@]2(O)CF)c(=O)[nH]1`, the IC50 in series [1] was found to be 280 nM. In the case of `CC(C)OC(=O)[C@H](C)NP(=O)(OC[C@@]1(F)O[C@@H](n2ccc(=O)[nH]c2=O)[C@](C)(F)[C@@H]1O)Oc1ccccc1` (stereo partly drawn), the CC50 at 72 h in series [2] is greater than 100000 nM. Further, in the series with Hepatitis C virus, the EC50 was determined as 310 nM. For `CC(C)OC(=O)[C@H](C)NP(=O)(OC[C@H]1O[C@@H](n2ccc(=O)[nH]c2=O)[C@](C)(Cl)[C@@H]1O)Oc1ccccc1` (stereo partly drawn) the same measures were greater than 100000 nM and 120 nM.

With `C#C[C@@]1(O)[C@H](O)[C@@H](COP(=O)(O)OP(=O)(O)OP(=O)(O)O)O[C@H]1n1ccc(=O)[nH]c1=O`, the IC50 in series [1] came out at 27 nM.
